Screening results (PubChem)
PAFAH1B3 inh: PAFAH1B3 (human) inhibition | recombinant PAFAH1B3, FP-rhodamine probe, fluorescence polarization | inhibition, % at 3.39 µM | actives 0.28% (n = 340,000);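 active means inhibition above the screen-wide average of all tested compounds plus 3 SD, cut at about 25% in these data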;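 further: 0% = enzyme with DMSO only and 100% = wells lacking PAFAH1B3 protein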
Target sequence (Q15102 whole entry, looked up): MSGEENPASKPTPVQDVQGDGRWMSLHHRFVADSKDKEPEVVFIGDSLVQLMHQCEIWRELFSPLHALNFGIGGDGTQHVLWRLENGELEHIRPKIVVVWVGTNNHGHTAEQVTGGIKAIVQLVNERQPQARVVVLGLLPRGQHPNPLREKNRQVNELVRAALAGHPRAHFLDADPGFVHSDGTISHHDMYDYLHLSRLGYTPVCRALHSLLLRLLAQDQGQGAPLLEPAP
PAFAH1B2 FP inh: blocks human PAF acetylhydrolase 1b catalytic subunit 2; actives 1.2% (n = 340,000); inhibition, % at 3.39 µM; AID 492953; P68402; recombinant PAFAH1B2, FP-rhodamine activity probe, fluorescence polarization;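 active means inhibition above the mean of all tested compounds plus 3 SD, cut at about 24% in these data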;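 further: 0% = enzyme with DMSO and 100% = wells lacking PAFAH1B2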
Target sequence (P68402 whole entry, looked up): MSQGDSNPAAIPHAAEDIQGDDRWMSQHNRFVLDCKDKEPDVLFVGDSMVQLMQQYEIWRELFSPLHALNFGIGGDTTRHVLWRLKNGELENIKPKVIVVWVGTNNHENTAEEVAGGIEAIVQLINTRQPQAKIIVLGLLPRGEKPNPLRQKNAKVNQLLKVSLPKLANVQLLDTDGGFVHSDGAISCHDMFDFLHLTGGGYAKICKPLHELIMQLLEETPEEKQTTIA
PAFAH2 FP inh: inhibitors of human PAFAH2; inhibition, % at 3.39 µM; actives 0.99% (n = 340,000); recombinant PAFAH2, FP-rhodamine activity probe, fluorescence polarization; AID 492956;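 active means inhibition above the mean over all tested compounds plus 3 SD, cut at about 30% in these data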;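 further: inhibitors block probe labeling of enzyme so polarization drops; 0% = enzyme with DMSO and 100% = wells lacking PAFAH2 protein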
pPAFAH inh: inhibitors of human plasma PAF acetylhydrolase (pPAFAH). actives 1.5% (n = 330,000). Q13093. AID 463082. recombinant pPAFAH, FP-rhodamine probe fluorescence polarization. inhibition, % at 3.39 µM;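 active means inhibition above the mean inhibition across the screen plus 3 SD, cut at about 25% in these data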;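 further: inhibitors block binding of the rhodamine activity-based probe so polarization drops; 0% = enzyme with DMSO and 100% = wells lacking pPAFAH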
RBBP9 inhibitor: inhibitors of human serine hydrolase RBBP9 | recombinant RBBP9, FP-Rh probe fluorescence polarization | actives 0.2% (n = 220,000) | O75884 | AID 1515 | inhibition, % at 7.94 µM;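 active means inhibition above the campaign mean of all tested compounds plus 3 SD, cut at about 14% in these data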;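 further: plate controls were DMSO wells with RBBP9 for no effect and wells lacking RBBP9 protein for full effect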
Target sequence (O75884 whole entry, looked up): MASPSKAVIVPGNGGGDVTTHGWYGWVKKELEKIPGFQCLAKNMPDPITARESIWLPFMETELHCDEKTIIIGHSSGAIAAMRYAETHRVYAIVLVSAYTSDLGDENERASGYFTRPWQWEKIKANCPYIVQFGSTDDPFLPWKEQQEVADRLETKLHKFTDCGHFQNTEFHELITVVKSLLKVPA
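system = RBBP9 protein | input = RBBP9 at 2.5 µM in dispensed solution, before mixing | measured by = fluorescence polarization (mP), excitation 525 nm, emission 598 nm | incubation = enzyme-compound preincubation 30 min, then probe labeling 45 min, 25 °C | buffer or medium = Tris-NaCl-Pluronic buffer, pH 8.0 | compound = single dose 7.94 µM | also added = FP-Rh probe, 375 nM dispensing solution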
Starred values were filed as active, the others as inactive. Hits are enriched below; roughly 2.7% of the tested compounds scored in any of these assays.

What do the screens show for `CCc1nnc(NC(=O)CCC(=O)NCc2ccc(OC)cc2)s1`?
PAFAH1B3 inh: 7; PAFAH1B2 FP inh: 3; PAFAH2 FP inh: -5; pPAFAH inh: 2; RBBP9 inhibitor: -2

Results for CC(C)n1c(=S)[nH]c2scc(-c3cccs3)c2c1=O ?
PAFAH1B3 inh: 1; PAFAH1B2 FP inh: -3; PAFAH2 FP inh: 11; pPAFAH inh: 33*; RBBP9 inhibitor: -9

How did Cc1ccc(S(=O)(=O)n2nc(-c3cccnc3)nc2N)cc1 do in these assays?
PAFAH1B3 inh: 0; PAFAH1B2 FP inh: 33*; PAFAH2 FP inh: 6; pPAFAH inh: 1; RBBP9 inhibitor: -10

Results for CCOc1ncccc1C(=O)OCC(=O)Nc1c(C)cc(C)cc1C ?
PAFAH1B3 inh: 3; PAFAH1B2 FP inh: 5; PAFAH2 FP inh: 34*; pPAFAH inh: 26*; RBBP9 inhibitor: -12

What do the screens show for `O=C(c1ccccc1F)N1CCN(Cc2cccc(Cl)c2)CC1`?
PAFAH1B3 inh: 3; PAFAH1B2 FP inh: 4; PAFAH2 FP inh: 6; pPAFAH inh: 29*; RBBP9 inhibitor: -5

What do the screens show for `Cc1occc1C(=O)NNC(=O)c1ccccc1[N+](=O)[O-]`?
PAFAH1B3 inh: -1; PAFAH1B2 FP inh: -7; PAFAH2 FP inh: -2; pPAFAH inh: 3

How did O=C(Oc1ccc(N(C(=O)c2ccncc2)S(=O)(=O)c2ccc(Cl)cc2)cc1)c1ccncc1 do in these assays?
PAFAH1B3 inh: 8; PAFAH1B2 FP inh: 29*; PAFAH2 FP inh: -4; pPAFAH inh: 7; RBBP9 inhibitor: 5

How did COc1ccccc1CNC(=O)COC(=O)Cc1ccc(Cl)cc1 do in these assays?
PAFAH1B3 inh: 8; PAFAH1B2 FP inh: 2; PAFAH2 FP inh: 1; pPAFAH inh: 27*; RBBP9 inhibitor: -3

How did Cc1ccccc1NC(=O)c1sc2nc(N3CCOCC3)c3c(c2c1N)CCCC3 do in these assays?
PAFAH1B3 inh: 4; PAFAH1B2 FP inh: 3; PAFAH2 FP inh: -1; pPAFAH inh: 27*

How did O=C(COC(=O)CCc1ccccc1)Nc1ncc(Cl)cc1Cl do in these assays?
PAFAH1B3 inh: 8; PAFAH1B2 FP inh: 4; PAFAH2 FP inh: 2; pPAFAH inh: 26*; RBBP9 inhibitor: -5

What do the screens show for `C/C=C/C(=O)OCC(=O)Nc1ccc(OC)c(OC)c1`?
PAFAH1B3 inh: 6; PAFAH1B2 FP inh: -2; PAFAH2 FP inh: 4; pPAFAH inh: 3; RBBP9 inhibitor: 11

What do the screens show for `CC(C)CNC(=S)Nc1ccc(Oc2ccccc2)cc1`?
PAFAH1B3 inh: -3; PAFAH1B2 FP inh: 2; PAFAH2 FP inh: -5; pPAFAH inh: -1; RBBP9 inhibitor: -4

What do the screens show for `O=C(O)c1ccc(N/N=C/c2cc3cc4c(cc3nc2Cl)OCCO4)cc1`?
PAFAH1B3 inh: 4; PAFAH1B2 FP inh: 8; PAFAH2 FP inh: 2; pPAFAH inh: 30*; RBBP9 inhibitor: -3

Results for CC1CCCCC1NC(=O)C(=O)NCC1CCCO1 (stereo unspecified) ?
PAFAH1B3 inh: 13; PAFAH1B2 FP inh: -1; PAFAH2 FP inh: 0; pPAFAH inh: 3; RBBP9 inhibitor: 3

Results for O=C(NCCC(=O)N1CCN(Cc2c(F)cccc2Cl)CC1)c1ccc(Cl)cc1 ?
PAFAH1B3 inh: 3; PAFAH1B2 FP inh: 1; PAFAH2 FP inh: 6; pPAFAH inh: 3

What do the screens show for `O=C(NCCc1c[nH]c2ccccc12)c1ccc(S(=O)(=O)NCc2ccco2)cc1`?
PAFAH1B3 inh: -6; PAFAH1B2 FP inh: 5; PAFAH2 FP inh: 17; pPAFAH inh: 12; RBBP9 inhibitor: -2

What do the screens show for `NS(=O)(=O)c1cccc(NC(=O)COC(=O)c2ccc(S(=O)(=O)N3CCOCC3)cc2)c1`?
PAFAH1B3 inh: -4; PAFAH1B2 FP inh: -4; PAFAH2 FP inh: 10

How did COc1ccc(CN2C(=O)CCCc3ccccc32)cc1 do in these assays?
PAFAH1B3 inh: 1; PAFAH1B2 FP inh: 6; PAFAH2 FP inh: -10; pPAFAH inh: -2; RBBP9 inhibitor: -7

How did CC(C)NC(=O)COC(=O)c1ccc(Oc2ccccc2)cc1 do in these assays?
PAFAH1B3 inh: 7; PAFAH1B2 FP inh: 4; PAFAH2 FP inh: 67*; pPAFAH inh: 26*; RBBP9 inhibitor: -8

What do the screens show for `Cc1ccccc1NS(=O)(=O)c1ccc(C(=O)NCC2CCCO2)cc1` (stereo unspecified)?
PAFAH1B3 inh: 1; PAFAH1B2 FP inh: 1; PAFAH2 FP inh: -2; pPAFAH inh: 25*

What do the screens show for `CCN(CC)CCCn1c2c(c(SCC(=O)Nc3cccc4ccccc34)nc1=O)CCC2`?
PAFAH1B3 inh: 36*; PAFAH1B2 FP inh: 34*; PAFAH2 FP inh: 32*; pPAFAH inh: 3

How did CCCCNC(=O)NNc1nc(Cl)cc(C)c1C#N do in these assays?
PAFAH1B3 inh: 7; PAFAH1B2 FP inh: 3; PAFAH2 FP inh: 8; pPAFAH inh: -3; RBBP9 inhibitor: 1

What do the screens show for `COc1cccc(C(=O)Oc2ccc(/C=N/Nc3ccc(C(=O)O)cc3)cc2OC)c1`?
PAFAH1B3 inh: 11; PAFAH1B2 FP inh: 10; PAFAH2 FP inh: 1; pPAFAH inh: 28*

What do the screens show for `CC1CCc2c(sc3nc(CN4CCOCC4)nc(NS(=O)(=O)c4cccc([N+](=O)[O-])c4)c23)C1` (stereo unspecified)?
PAFAH1B3 inh: 6; PAFAH1B2 FP inh: 0; PAFAH2 FP inh: 6; pPAFAH inh: 25*; RBBP9 inhibitor: -2

What do the screens show for `Cc1ccc(-c2nnc(COC(=O)c3ccco3)o2)cc1`?
PAFAH1B3 inh: 3; PAFAH1B2 FP inh: 9; PAFAH2 FP inh: 12; pPAFAH inh: 2

What do the screens show for `O=C(O)c1[nH]c2ccccc2c1C(c1ccccc1)c1c(C(=O)O)[nH]c2ccccc12`?
PAFAH1B3 inh: 10; PAFAH1B2 FP inh: 88*; PAFAH2 FP inh: 13; pPAFAH inh: 2

What do the screens show for `CCNC(=O)COC(=O)c1ccc(-n2nc(C)cc2C)cc1`?
PAFAH1B3 inh: 5; PAFAH1B2 FP inh: 2; PAFAH2 FP inh: 18; pPAFAH inh: 7; RBBP9 inhibitor: 0

How did CCC1=NN2C(=N)/C(=C\c3cccn3-c3ccc(C)c(C)c3)C(=O)N=C2S1 do in these assays?
PAFAH1B3 inh: 5; PAFAH1B2 FP inh: 1; PAFAH2 FP inh: 10; pPAFAH inh: 10; RBBP9 inhibitor: -2

What do the screens show for `CC1(CCc2ccccc2)NC(=O)N(CC(=O)N2CC(=O)Nc3ccccc32)C1=O` (stereo unspecified)?
PAFAH1B3 inh: -1; PAFAH1B2 FP inh: 4; PAFAH2 FP inh: -3; pPAFAH inh: 1; RBBP9 inhibitor: -6

Results for O=C1NCCOC(=O)[C@H](Cc2ccc(F)cc2)C/C=C\C[C@H]1CC(=O)N(CCO)Cc1ccccc1 ?
PAFAH1B3 inh: 4; PAFAH1B2 FP inh: 30*; PAFAH2 FP inh: 0; pPAFAH inh: 7

What do the screens show for `CCOC(=O)C/C(C)=N\Nc1nc(-c2ccccc2)cs1`?
PAFAH1B3 inh: 4; PAFAH1B2 FP inh: 1; PAFAH2 FP inh: 3; pPAFAH inh: 26*; RBBP9 inhibitor: 0

How did CC(Nc1nc(-c2cccnc2)nc2ccccc12)c1ccc(F)cc1 (stereo unspecified) do in these assays?
PAFAH1B3 inh: 1; PAFAH1B2 FP inh: 3; PAFAH2 FP inh: 0; pPAFAH inh: -4
